Measurements taken from article PMC4153964 (Drugs in R&D, 2014).
Where two headings read alike, the source gives them in different places. Values belong to the compound of their own block, whether it stands above or below them.

Tests used:
cytochrome P450 (CYP) = conditions: cited from earlier work
Tolerability assessments = type: in vivo, healthy Korean male volunteers
Outline: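 Subjects receiving more than one dose were included. Medical staff monitored adverse events after dosing. Vital signs were taken seated after ≥5 min rest. 12-lead ECG was recorded before blood sampling. Physical examinations were done, and hematology, biochemistry and urinalysis were drawn after >8 h fasting. Investigators judged abnormal findings for clinical significance and relation to study drug.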

[1] = type: in vivo, healthy Korean male volunteers; conditions: for Pharmacokinetic effect on the co-administered drug: steady-state gemigliptin 50 mg, single-dose glimepiride 4 mg
Outline: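 Randomized open-label crossover. Oral gemigliptin 50 mg once daily for 6 days with glimepiride 4 mg co-administered on day 7, versus single glimepiride 4 mg. Heparinized plasma was sampled to 24 h (days 6–7 at 0–14 h, day 8 at 0 h). LC–MS/MS; LLOQ 0.5 ng/mL gemigliptin, 1 ng/mL glimepiride. Non-compartmental AUC by linear-up/log-down trapezoidal method. Log-transformed GMRs with 90 % CI from mixed-effects ANOVA.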

[2] = cited from earlier work
[3] = stated as known, no reference given; cited from earlier work
[4] = cited from earlier work; for t max: oral
[5] = cited from earlier work; remark: listed apart in the source
[6] = single ascending-dose study, healthy volunteers, 50–400 mg
[7] = another study, subjects all Caucasian
[8] = single-dose 4 mg, healthy volunteers, ref Malerczyk et al. [20]
[9] = glimepiride 4 mg + gemigliptin 50 mg, day 7
[10] = glimepiride 4 mg single dose only
[11] = plasma, glimepiride 4 mg single dose only

SMILES: N[C@@H](CC(=O)N1CCc2c(nc(C(F)(F)F)nc2C(F)(F)F)C1)CN1CC(F)(F)CCC1=O [Gemigliptin]
- inhibitory or induction potential (cytochrome P450 (CYP); gemigliptin and its metabolites, preclinical studies, ref Gemigliptin IB version 6.0, September 2012): very low
- major metabolic route (cytochrome P450 (CYP); preclinical studies, ref Gemigliptin IB version 6.0, September 2012): via cytochrome P450 (CYP) 3A4
- effects on cytochromes (cytochrome P450 (CYP); stated as known, no reference given): no significant effects on cytochromes
- Adverse events during dosing (events and participants) (Tolerability assessments; repeated gemigliptin dosing, 50 mg/day, 23 participants): six AEs occurred in four participants
- Adverse events considered possibly related to the study drug (Tolerability assessments; rhinorrhea, constipation, and headache): three AEs in three participants were considered possibly related to the study drug
- t max ([1]; male, human, plasma, oral, 50 mg, t max,ss, median (min–max), plasma, day 6, gemigliptin 50 mg once daily only): 1.5 h
- AUC ([1]; male, human, plasma, po, 50 mg): 798 ng·h/mL
- Cmax ([1]; male, human, plasma, po, 50 mg, C max,ss, mean (SD), plasma, day 6, gemigliptin 50 mg once daily only, oral): 80.2 ng/mL
- Pharmacokinetic effect on the co-administered drug [1]: nor did gemigliptin affect the pharmacokinetics of single-dose glimepiride
- half-life ([2]; day 1 of a previous study using 24 h sampling): 7.4 to 9.3 h
- accumulation ([2]; previous multiple-dose study): accumulation was reported
- half-life ([2]; previous multiple-dose study): approximately 17 h
- half-life ([2]; previously reported by multiple-dose studies, sampling ≤72 h after the last dose): 16.6 to 20.1 h
- mean t ½ [2, 6]: 16.7 to 21.3 h
- t max [2, 6]: 0.5 to 5.1 h
- protein binding [3]: no strong protein-binding characteristics

SMILES: CCC1=C(C)CN(C(=O)NCCc2ccc(S(=O)(=O)NC(=O)N[C@H]3CC[C@H](C)CC3)cc2)C1=O [Glimepiride]
- accumulation ([4]; after multiple dosing): without accumulation
- oral absorption ([4]; after oral administration): completely absorbed
- AUClast (geometric mean) [4, 7]: 8,753 ng · h/mL
- geometric C max mean [4, 7]: 1,084 ng/mL
- half-life [4]: < 5 h
- accumulation ([4]; multiple doses, 1 day vs 7 days, T2DM patients): does not accumulate
- t max ([4]; T2DM patients): 2.4 to 3.75 h
- t max ([4]; healthy volunteers): 0.7 to 2.8 h
- mean AUC [4, 8]: 1,297 μg/L · h
- mean C max [4, 8]: 307.8 ng/mL
- t max, median (min–max) [1, 9]: 3.0 (2.0–5.0) h
- t max, median (min–max) [1, 10]: 4.0 (2.0–5.0) h
- Pharmacokinetic effect on the co-administered drug [1]: no pharmacokinetic effects on steady-state gemigliptin

- t max, median (min–max) [1, 9]: 4.0 (3.0–6.0) h
- t max, median (min–max) [1, 10]: 4.0 (3.0–6.0) h
- AUClast, mean (SD) [1, 11]: 189.88 (52.77) ng · h/mL
- C max, mean (SD) [1, 11]: 28.26 (8.40) ng/mL
SMILES: CCC1=C(C)CN(C(=O)NCCc2ccc(S(=O)(=O)NC(=O)NC3CCC(CO)CC3)cc2)C1=O (stereo not drawn) [M1]

SMILES: OC(Cn1cncn1)(Cn1cncn1)c1ccc(F)cc1F [fluconazole]
- effect on plasma concentrations of glimepiride [5]: increase plasma concentrations of glimepiride

SMILES: CC#CCn1c(N2CCC[C@@H](N)C2)nc2c1c(=O)n(Cc1nc(C)c3ccccc3n1)c(=O)n2C [linagliptin]
- pharmacokinetics on coadministration of linagliptin and glyburide ([5]; linagliptin 5 mg/day × 6 days, glyburide single-dose 1.75 mg): not affected

SMILES: N[C@@H](CC(=O)N1CCn2c(nnc2C(F)(F)F)C1)Cc1cc(F)c(F)cc1F [sitagliptin]
- effect on the pharmacokinetics of glyburide [5]: does not affect the pharmacokinetics of glyburide
